From ChEMBL document CHEMBL4680248 (Eur J Med Chem, 2020)
The source made the active and inactive calls. The rule behind the calls is not given here.

Legend:
Xenopus laevis = test: Anesthetic activity in Xenopus laevis tadpoles assessed as increase in loss of righting reflex incubated for 30 to 60 mins; assay type: functional, organism-based
[1] = molecular target: T1, GABA-A receptor; alpha-1/beta-3/gamma-2 (Homo sapiens, UniProt P14867+P18507+P28472); test: Positive allosteric modulation of GABAA alpha1beta3gamma2L in HEK cell plasma membrane assessed as increase in [3H]muscimol binding measured after 10 mins by liquid scintillation counting method; assay type: cell membranes
T1 sequence (P14867 whole entry): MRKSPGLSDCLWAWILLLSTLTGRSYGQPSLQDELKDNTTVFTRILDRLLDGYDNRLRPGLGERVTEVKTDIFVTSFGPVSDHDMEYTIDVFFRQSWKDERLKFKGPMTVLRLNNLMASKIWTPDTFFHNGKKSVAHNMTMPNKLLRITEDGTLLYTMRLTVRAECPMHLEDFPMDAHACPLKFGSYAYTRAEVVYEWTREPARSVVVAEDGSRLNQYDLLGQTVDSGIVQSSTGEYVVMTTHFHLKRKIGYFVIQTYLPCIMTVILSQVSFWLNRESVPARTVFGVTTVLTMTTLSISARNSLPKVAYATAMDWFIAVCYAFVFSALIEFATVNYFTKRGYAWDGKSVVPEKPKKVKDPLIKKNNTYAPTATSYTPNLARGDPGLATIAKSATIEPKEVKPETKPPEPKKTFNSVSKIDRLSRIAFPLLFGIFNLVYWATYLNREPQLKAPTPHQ
T1 sequence (P18507 whole entry): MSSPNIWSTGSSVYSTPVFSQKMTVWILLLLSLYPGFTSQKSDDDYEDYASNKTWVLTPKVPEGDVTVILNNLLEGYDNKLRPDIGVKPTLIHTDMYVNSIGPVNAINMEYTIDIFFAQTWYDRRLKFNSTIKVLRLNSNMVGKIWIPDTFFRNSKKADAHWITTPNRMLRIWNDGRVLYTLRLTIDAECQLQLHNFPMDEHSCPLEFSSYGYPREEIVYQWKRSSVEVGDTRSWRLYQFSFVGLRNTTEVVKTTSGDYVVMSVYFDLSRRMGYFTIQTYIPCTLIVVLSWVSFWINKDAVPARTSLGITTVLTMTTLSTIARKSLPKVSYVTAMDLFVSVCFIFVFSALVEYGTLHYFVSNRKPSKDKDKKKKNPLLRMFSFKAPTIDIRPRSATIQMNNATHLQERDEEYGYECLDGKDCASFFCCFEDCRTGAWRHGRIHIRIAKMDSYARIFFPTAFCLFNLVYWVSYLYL
T1 sequence (P28472 whole entry): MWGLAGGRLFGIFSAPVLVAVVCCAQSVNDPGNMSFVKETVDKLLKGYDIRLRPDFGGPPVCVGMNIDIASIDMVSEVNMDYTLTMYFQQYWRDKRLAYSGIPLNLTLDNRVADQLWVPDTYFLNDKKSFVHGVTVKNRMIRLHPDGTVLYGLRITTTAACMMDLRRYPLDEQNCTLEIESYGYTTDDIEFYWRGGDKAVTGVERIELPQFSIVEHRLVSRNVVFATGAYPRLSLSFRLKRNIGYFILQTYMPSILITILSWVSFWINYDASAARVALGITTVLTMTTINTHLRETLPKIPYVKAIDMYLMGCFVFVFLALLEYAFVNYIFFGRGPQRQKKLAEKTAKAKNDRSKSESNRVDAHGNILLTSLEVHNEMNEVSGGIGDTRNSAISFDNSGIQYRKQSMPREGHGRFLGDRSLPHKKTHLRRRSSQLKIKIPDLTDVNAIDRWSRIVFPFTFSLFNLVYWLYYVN
Method in brief: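 HEK293 membranes (100 μg protein) from tetracycline-inducible cells expressing FLAG-tagged human receptors. Incubated 10 min with 2 nM [3H]muscimol (final) and modulator in 10 mM phosphate, 200 mM KCl, 1 mM EDTA, pH 7.4. Filtered on PEI-treated GF/B filters and washed twice with cold buffer. EC50 from fitting a logistic equation (Eqn 1) to pooled concentration-response points from independent experiments.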

[2] = molecular target: T1, GABA-A receptor; alpha-1/beta-3/gamma-2; test: Inhibition of [3H]azietomidate labelling of GABAA alpha1beta3gamma2L (unknown origin) expressed in Xenopus laevis oocytes assessed as reduction in photoincorporation at M236 residues of alpha1 subunit measured after 30 mins in presence of GABA by liquid scintillation counting method; assay type: cell-based, Oocyte
[3] = molecular target: T1, GABA-A receptor; alpha-1/beta-3/gamma-2; test: Inhibition of [3H]R-mTFD-MPAB labelling of GABAA alpha1beta3gamma2L (unknown origin) expressed in Xenopus laevis oocytes assessed as reduction in photoincorporation at M227 residues of beta3 subunit measured after 30 mins in presence of GABA by liquid scintillation counting method; assay type: cell-based
[4] = molecular target: T1, GABA-A receptor; alpha-1/beta-3/gamma-2; test: Inhibition of [3H]pTFD-di-iPr-BnOH labelling of GABAA alpha1beta3gamma2L (unknown origin) expressed in Xenopus laevis oocytes assessed as reduction in photoincorporation at beta subunit measured after 30 mins in presence of GABA by liquid scintillation counting method; assay type: cell-based
[5] = Toxicity in Xenopus laevis tadpoles
[6] = molecular target: T2, GABA-A receptor alpha-1/beta-3 (Homo sapiens, UniProt P14867+P28472); test: Positive allosteric modulation of GABAA alpha1beta3 in HEK cell plasma membrane assessed as increase in [3H]muscimol binding measured after 10 mins by liquid scintillation counting method; assay type: cell membranes
T2 sequence (P14867 whole entry): T1 sequence (P14867 whole entry)
T2 sequence (P28472 whole entry): T1 sequence (P28472 whole entry)
Method in brief: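 Native membranes from tetracycline-inducible HEK293 cells expressing FLAG-tagged human receptors (100 μg protein), [3H]muscimol 2 nM final, plus modulator in 10 mM phosphate, 200 mM KCl, 1 mM EDTA, pH 7.4; 10 min incubation, filtration on PEI-treated GF/B filters, two cold washes. Concentration-response curves from independent experiments fitted to a Hill equation for EC50 and nH.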

[7] = molecular target: T1, GABA-A receptor; alpha-1/beta-3/gamma-2; test: Positive allosteric modulation of GABAA alpha1beta3gamma2L (unknown origin) expressed in Xenopus laevis oocytes assessed as increase in GABA-induced current by two microelectrode voltage-clamp electrophysiology; assay type: cell-based, Oocyte
Method in brief: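 Human subunit mRNA (0.5–1 ng, α:β:γ 1:1:5) injected into Xenopus oocytes, recorded about 24 h later. Two-electrode voltage clamp at −50 mV, room temperature, ND96 pH 7.6.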

Oocyte [8] = assay type: cell-based; conditions: Homo sapiens, filed as positive allosteric modulator, dose 8.0 µM
Oocyte [9] = test: Positive allosteric modulation of GABAA alpha1beta3gamma2L S270I mutant (unknown origin) expressed in Xenopus laevis oocytes assessed as increase in GABA-induced current at 8 uM by two microelectrode voltage-clamp electrophysiology; assay type: cell-based; conditions: Homo sapiens
Oocyte [10] = test: Positive allosteric modulation of GABAA alpha1beta3gamma2L S280W mutant (unknown origin) expressed in Xenopus laevis oocytes assessed as increase in GABA-induced current at 8 uM by two microelectrode voltage-clamp electrophysiology; assay type: cell-based; conditions: Homo sapiens
Oocyte [11] = test: Positive allosteric modulation of GABAA alpha1beta3gamma2L M227W mutant (unknown origin) expressed in Xenopus laevis oocytes assessed as increase in GABA-induced current at 8 uM by two microelectrode voltage-clamp electrophysiology; assay type: cell-based; conditions: Homo sapiens, filed as positive allosteric modulator
Oocyte [12] = test: Positive allosteric modulation of GABAA alpha1beta3gamma2L I242W mutant (unknown origin) expressed in Xenopus laevis oocytes assessed as increase in GABA-induced current at 8 uM by two microelectrode voltage-clamp electrophysiology; assay type: cell-based; conditions: Homo sapiens, filed as positive allosteric modulator

SMILES: OCc1ccc(C2(C(F)(F)F)N=N2)cc1
- EC50 (Xenopus laevis): 28 µM
- EC50 [1]: 700 µM
- IC50 [2]: 305 µM
- IC50 [3]: 465 µM

SMILES: CC(C)c1cccc(C(C)C)c1O [PROPOFOL]
- EC50 (Xenopus laevis): 0.63 µM
- EC50 [1]: 5.4 µM
- IC50 [2]: 8 µM
- IC50 [3]: 44 µM
- IC50 [4]: 32 µM

SMILES: CC(C)c1cc(C2(C(F)(F)F)N=N2)cc(C(C)C)c1CO
- EC50 (Xenopus laevis): 2.5 µM
- LC50 [5]: 3.6 µM
- EC50 [1]: 7.4 µM
- EC50 [6]: 2.9 µM
- EC50 [7]: 10 µM
- IC50 [2]: 460 µM
- IC50 [3]: 26 µM
- IC50 [4]: 18 µM

SMILES: CC(C)c1cccc(C(C)C)c1CO
- EC50 (Xenopus laevis): 16 µM
- EC50 [1]: 40 µM
- IC50 [2]: 92 µM
- IC50 [3]: 243 µM

SMILES: OCc1ccccc1 [BENZYL ALCOHOL]
- EC50 (Xenopus laevis): 2000 µM
- EC50 [1]: > 50000 µM

SMILES: C=CCC1(c2cccc(C3(C(F)(F)F)N=N3)c2)C(=O)NC(=O)N(C)C1=O (stereo not drawn)
- Activity (Oocyte [8]): Active
- Activity (Oocyte [9]): inactive
- Activity (Oocyte [10]): inactive
- Activity (Oocyte [11]): Active
- Activity (Oocyte [12]): Active
